ChEMBL document CHEMBL4330069, “Boosting the efficacy of anti-MRSA β-lactam antibiotics via an easily accessible, non-cytotoxic and orally bioavailable FtsZ inhibitor” (Eur J Med Chem, 2019)
≈ marks a conversion by molar mass, not a printed value.

Legend:
Assay type in all cases: functional
[1] = tested on: Staphylococcus aureus; test: Antibacterial activity against multidrug-resistant Staphylococcus aureus isolate 2728 by broth microdilution assay
Outline: (§1)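 Broth microdilution MIC per CLSI guidelines against clinical MRSA isolates, for β-lactams and test compound alone and in combination. Compounds were dissolved in DMSO. Growth was read by eye, in duplicate. FIC index = FIC(compound) + FIC(drug); synergy defined as FIC index ≤0.5.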

[2] = tested on: Staphylococcus aureus; test: Antibacterial activity against multidrug-resistant Staphylococcus aureus isolate 1136 by broth microdilution assay; outline: as §1
[3] = tested on: Staphylococcus aureus; test: Antibacterial activity against multidrug-resistant Staphylococcus aureus isolate 2224 by broth microdilution assay; outline: as §1
[4] = tested on: Staphylococcus aureus; test: Antibacterial activity against multidrug-resistant Staphylococcus aureus isolate 256 by broth microdilution assay; outline: as §1
[5] = tested on: Staphylococcus aureus; test: Antibacterial activity against multidrug-resistant Staphylococcus aureus isolate 2973 by broth microdilution assay; outline: as §1
[6] = tested on: Staphylococcus aureus; test: Antibacterial activity against multidrug-resistant Staphylococcus aureus isolate 757 by broth microdilution assay; outline: as §1
[7] = tested on: Staphylococcus aureus; test: Antibacterial activity against multidrug-resistant Staphylococcus aureus isolate 1402 by broth microdilution assay; outline: as §1
[8] = tested on: Staphylococcus aureus; test: Antibacterial activity against multidrug-resistant Staphylococcus aureus isolate 417 by broth microdilution assay; outline: as §1
[9] = tested on: Staphylococcus aureus; test: Antibacterial activity against multidrug-resistant Staphylococcus aureus isolate 3332 by broth microdilution assay; outline: as §1
[10] = tested on: Staphylococcus aureus; test: Antibacterial activity against multidrug-resistant Staphylococcus aureus isolate 2516 by broth microdilution assay; outline: as §1
[11] = tested on: Staphylococcus aureus; test: Antibacterial activity against multidrug-resistant Staphylococcus aureus isolate 3411 by broth microdilution assay; outline: as §1
[12] = tested on: Staphylococcus aureus; test: Antibacterial activity against multidrug-resistant Staphylococcus aureus isolate 3580 by broth microdilution assay; outline: as §1
[13] = tested on: Staphylococcus aureus; test: Antibacterial activity against multidrug-resistant Staphylococcus aureus isolate 2919 by broth microdilution assay; outline: as §1
[14] = tested on: Staphylococcus aureus; test: Antibacterial activity against multidrug-resistant Staphylococcus aureus isolate 2901 by broth microdilution assay; outline: as §1
[15] = tested on: Staphylococcus aureus; test: Antibacterial activity against multidrug-resistant Staphylococcus aureus isolate 774 by broth microdilution assay; outline: as §1
[16] = tested on: Staphylococcus aureus; test: Antibacterial activity against multidrug-resistant Staphylococcus aureus isolate 3267 by broth microdilution assay; outline: as §1
[17] = tested on: Staphylococcus aureus; test: Antibacterial activity against multidrug-resistant Staphylococcus aureus isolate 1717 by broth microdilution assay; outline: as §1
[18] = tested on: Staphylococcus aureus; test: Antibacterial activity against multidrug-resistant Staphylococcus aureus isolate 3589 by broth microdilution assay; outline: as §1
[19] = tested on: Staphylococcus aureus; test: Antibacterial activity against multidrug-resistant Staphylococcus aureus isolate 254 by broth microdilution assay; outline: as §1
[20] = tested on: Staphylococcus aureus; test: Antibacterial activity against multidrug-resistant Staphylococcus aureus isolate 1449 by broth microdilution assay; outline: as §1
[21] = tested on: Staphylococcus aureus; test: Antibacterial activity against multidrug-resistant Staphylococcus aureus isolate 85 by broth microdilution assay; outline: as §1
[22] = tested on: Staphylococcus aureus; test: Antibacterial activity against multidrug-resistant Staphylococcus aureus isolate 1749 by broth microdilution assay; outline: as §1
[23] = tested on: Staphylococcus aureus; test: Antibacterial activity against multidrug-resistant Staphylococcus aureus isolate 1344 by broth microdilution assay; outline: as §1
[24] = tested on: Staphylococcus aureus; test: Antibacterial activity against multidrug-resistant Staphylococcus aureus isolate 358 by broth microdilution assay; outline: as §1
[25] = tested on: Staphylococcus aureus; test: Antibacterial activity against multidrug-resistant Staphylococcus aureus isolate 200 by broth microdilution assay; outline: as §1
[26] = tested on: Staphylococcus aureus; test: Antibacterial activity against multidrug-resistant Staphylococcus aureus isolate 2490 by broth microdilution assay; outline: as §1
[27] = tested on: Staphylococcus aureus; test: Antibacterial activity against multidrug-resistant Staphylococcus aureus isolate 2895 by broth microdilution assay; outline: as §1
[28] = tested on: Staphylococcus aureus; test: Antibacterial activity against multidrug-resistant Staphylococcus aureus isolate 231 by broth microdilution assay; outline: as §1
[29] = tested on: Staphylococcus aureus; test: Antibacterial activity against multidrug-resistant Staphylococcus aureus ATCC 43300 infected in BALB/C mouse assessed as mouse survival at 50 mg/kg, ip bid measured after 5 days relative to control

| SMILES | MIC [1] [µg/mL] | MIC [2] [µg/mL] | MIC [3] [µg/mL] | MIC [4] [µg/mL] | MIC [5] [µg/mL] | MIC [6] [µg/mL] | MIC [7] [µg/mL] | MIC [8] [µg/mL] | MIC [9] [µg/mL] | MIC [10] [µg/mL] | MIC [11] [µg/mL] | MIC [12] [µg/mL] | MIC [13] [µg/mL] | MIC [14] [µg/mL] | MIC [15] [µg/mL] | MIC [16] [µg/mL] | MIC [17] [µg/mL] | MIC [18] [µg/mL] | MIC [19] [µg/mL] | MIC [20] [µg/mL] | further results |
| --- | --- | --- | --- | --- | --- | --- | --- | --- | --- | --- | --- | --- | --- | --- | --- | --- | --- | --- | --- | --- | --- |
| C[C@@H](O)[C@H]1C(=O)N2C(C(=O)O)=C(S[C@@H]3CN[C@H](C(=O)N(C)C)C3)[C@H](C)[C@H]12 [MEROPENEM] | 2 (≈ 5.22 µM) | 2 (≈ 5.22 µM) | 2 (≈ 5.22 µM) | 2 (≈ 5.22 µM) | 1 (≈ 2.61 µM) | 4 (≈ 10.4 µM) | 1 (≈ 2.61 µM) | 64 (≈ 167 µM) | 2 (≈ 5.22 µM) | 16 (≈ 41.7 µM) | 4 (≈ 10.4 µM) | 8 (≈ 20.9 µM) | 1 (≈ 2.61 µM) | 1 (≈ 2.61 µM) | 32 (≈ 83.4 µM) | 2 (≈ 5.22 µM) | 1 (≈ 2.61 µM) | 4 (≈ 10.4 µM) | 8 (≈ 20.9 µM) | 0.13 (≈ 0.339 µM) | MIC [21]: 2 µg/mL (≈ 5.22 µM); MIC [22]: 0.5 µg/mL (≈ 1.3 µM); MIC [23]: 16 µg/mL (≈ 41.7 µM); MIC [24]: 0.13 µg/mL (≈ 0.339 µM); MIC [25]: 1 µg/mL (≈ 2.61 µM); MIC [26]: 2 µg/mL (≈ 5.22 µM); MIC [27]: 1 µg/mL (≈ 2.61 µM); MIC [28]: 32 µg/mL (≈ 83.4 µM) |
| COc1cccc(OC)c1C(=O)N[C@@H]1C(=O)N2[C@@H]1SC(C)(C)[C@@H]2C(=O)O [METHICILLIN] | 32 (≈ 84.1 µM) | 64 (≈ 168 µM) | 16 (≈ 42.1 µM) | 128 (≈ 336 µM) | 16 (≈ 42.1 µM) | 64 (≈ 168 µM) | 32 (≈ 84.1 µM) | 1020 (≈ 2690 µM) | 128 (≈ 336 µM) | 64 (≈ 168 µM) | 128 (≈ 336 µM) | 16 (≈ 42.1 µM) | 32 (≈ 84.1 µM) | 256 (≈ 673 µM) | 16 (≈ 42.1 µM) | 64 (≈ 168 µM) | 16 (≈ 42.1 µM) | 256 (≈ 673 µM) | 1020 (≈ 2690 µM) | 8 (≈ 21 µM) | MIC [21]: 8 µg/mL (≈ 21 µM); MIC [22]: 32 µg/mL (≈ 84.1 µM); MIC [23]: 256 µg/mL (≈ 673 µM); MIC [24]: 16 µg/mL (≈ 42.1 µM); MIC [25]: 16 µg/mL (≈ 42.1 µM); MIC [26]: 1020 µg/mL (≈ 2690 µM); MIC [27]: 64 µg/mL (≈ 168 µM); MIC [28]: 1020 µg/mL (≈ 2690 µM) |
| CC1(C)S[C@@H]2[C@H](NC(=O)[C@H](N)c3ccc(O)cc3)C(=O)N2[C@H]1C(=O)O [AMOXICILLIN] | 512 (≈ 1400 µM) | 512 (≈ 1400 µM) | 512 (≈ 1400 µM) | 256 (≈ 701 µM) | 512 (≈ 1400 µM) | 8 (≈ 21.9 µM) | 256 (≈ 701 µM) | 512 (≈ 1400 µM) | 64 (≈ 175 µM) | 64 (≈ 175 µM) | 256 (≈ 701 µM) | 256 (≈ 701 µM) | 1020 (≈ 2800 µM) | 512 (≈ 1400 µM) | 512 (≈ 1400 µM) | 8 (≈ 21.9 µM) | 32 (≈ 87.6 µM) | 128 (≈ 350 µM) | 128 (≈ 350 µM) | 2 (≈ 5.47 µM) | MIC [21]: 256 µg/mL (≈ 701 µM); MIC [22]: 64 µg/mL (≈ 175 µM); MIC [23]: 128 µg/mL (≈ 350 µM); MIC [24]: 256 µg/mL (≈ 701 µM); MIC [25]: 512 µg/mL (≈ 1400 µM); MIC [26]: 128 µg/mL (≈ 350 µM); MIC [27]: 256 µg/mL (≈ 701 µM); MIC [28]: 256 µg/mL (≈ 701 µM) |
| CCCCCCCCCNc1ccc(F)c(C(N)=O)c1F.Cl |  |  |  |  |  |  |  |  |  |  |  |  |  |  |  |  |  |  |  |  | Activity [29]: 33% |
